Assays:
[1] = Cytotoxicity was evaluated against LS174T-stCPG2(Q)3-expressing cell clone; type: functional; settings: Homo sapiens
Summary of the method: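 LS174T colon cells stably transfected with surface-tethered mutant CPG2 (stCPG2(Q)3) plasmid; 2 × 10^6 cells seeded, confluent at 48 h. Compound added from DMSO stock in full medium, a similar dose re-added after 1 h, then 20 h more. Cells reseeded in quadruplicate at ~2 × 10^3/well, grown to control confluence; sulforhodamine-B at 590 nm, IC50 by interpolation.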

[2] = Kinetic parameter(rate of catalysis) was evaluated; type: ADME
[3] = Kinetic parameter (half-life prodrug/drug) was evaluated; type: ADME
Summary of the method: (§1)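 10 mM stocks diluted 100-fold to 100 µM in CPG2 assay buffer (100 mM Tris-HCl pH 7.3, 260 µM ZnCl2) at 37 °C. Remaining starting material followed by isocratic C18 HPLC in 10 mM ammonium acetate pH 5.0/methanol, UV at compound-specific wavelength, via repeat injections every 7.5 min or fresh-vial injections every 1 min.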

[4] = Kinetic parameter (half-life) was evaluated; NA ='Not applicable'; type: ADME; summary of the method: as §1

Structure (SMILES)	IC50 [1] [µM]	k cat [2] [s⁻¹]	T1/2 [3] [min]	T1/2 [4]
CS(=O)(=O)OCCN(CCCl)c1ccc(C(=O)O)cc1	27.8			
Nc1ccc(N(CCF)CCF)cc1	121			
O=C(O)CC[C@H](NC(=O)Nc1ccc(COC(=O)Nc2ccc(N(CCF)CCF)cc2)cc1)C(=O)O	184	50	0.4	
O=C(O)CC[C@H](NC(=O)Oc1ccc(COC(=O)Nc2ccc(N(CCF)CCF)cc2)cc1)C(=O)O	257	50		Not Active
O=C(O)CC[C@H](NC(=O)Nc1ccc(CO)cc1)C(=O)O		65.4		
Oc1ccc(N(CCF)CCF)cc1	323			Not Active
O=C(O)CC[C@H](NC(=O)Oc1ccc(COC(=O)Oc2ccc(N(CCF)CCF)cc2)cc1)C(=O)O	128	< 10		Not Active
O=C(O)CC[C@H](NC(=O)Oc1ccc(COC(=O)Oc2ccc(N(CCCl)CCCl)cc2)cc1)C(=O)O	0.42	< 10	13.7	
O=C(O)CC[C@H](NC(=O)Nc1ccc(COC(=O)Oc2ccc(N(CCF)CCF)cc2)cc1)C(=O)O	264		< 10	
O=C(O)CC[C@H](NC(=O)Nc1ccc(COC(=O)Oc2ccc(N(CCCl)CCCl)cc2)cc1)C(=O)O	0.48	< 10	0.3	
O=C(O)CC[C@H](NC(=O)Nc1ccc(COC(=O)Nc2ccc(N(CCCl)CCCl)cc2)cc1)C(=O)O	0.46	50	7.6	
O=C(O)CC[C@H](NC(=O)Oc1ccc(COC(=O)Nc2ccc(N(CCCl)CCCl)cc2)cc1)C(=O)O	0.62	< 10	8.1	
O=C(O)CC[C@H](NC(=O)Oc1ccc(CO)cc1)C(=O)O		140		Not Active

From ChEMBL document CHEMBL1131298 (J Med Chem, 1998)
